Jurkat NFkB inh – inhibitors of induced NF-kB luciferase reporter, primary screen, TCR NF-kB activation inhibitor project, cell-based, luminescence, uHTS | Jurkat, PMA/ionomycin-induced NF-kB luciferase reporter | inhibition, % at 4 µM | hit rate 0.53% among 330,000; in the data active = inhibition above about 50%
CHOP inhibitor – inhibitors of CHOP promoter induction, primary screen, cell-based, unfolded protein response, luciferase reporter; hit rate 3.8% among 220,000; CHO-K1 CHOP-promoter luciferase, tunicamycin-induced, 15-18 h; inhibition, % at 10 µM;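 active = compounds that reduced the stress-induced luciferase reporter signal by more than about 70% of percent inhibition, limit read from the data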;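 note: 0% = tunicamycin plus vehicle and 100% = wells without tunicamycin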
697 NFkB inh – inhibitors of PMA/ionomycin-induced NF-kB reporter, 697 cells, primary screen, B-cell NF-kB inhibitor project, cell-based, luminescence, uHTS; 697 B-cell NF-kB luciferase reporter, 16 h; inhibition, % at 4 µM; hit rate 0.33% among 330,000; in the data active = inhibition above about 35%
Gli-Sufu block – Gli-Sufu pathway antagonists, primary screen, luciferase luminescence, Sufu-KO-LIGHT cells, uHTS; inhibition, % at 5 µM; Sufu-KO-LIGHT fibroblasts, Gli luciferase reporter luminescence; hit rate 0.74% among 340,000;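 active = inhibition above about 55%, limit read from the data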;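 note: 0% = DMSO-treated cells and 100% = wells with medium but no cells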
XBP1 UPR activ – activators of adaptive XBP1 UPR arm, primary screen, cell-based, CHO-XBP1 luciferase reporter, luminescence, uHTS; IRE1-XBP1 UPR activation; percent of tunicamycin response, DMSO as zero; activation, % at 20 µM; hit rate 0.33% among 330,000;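 active = versus positive control, 20 µM dose yields 30% or more activation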;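 note: 100% = tunicamycin at 10 µg/mL and 0% = DMSO only wells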
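Assay system: CHO-XBP1 luciferase reporter cells; Schedule: 6 h treatment, 37 °C; Detection: glow luminescence from Steady-Glo reagent; Benchmarks: high control tunicamycin 10 µg/mL final, low control DMSO vehicle only.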
UPR CHOP act – activators of apoptotic CHOP UPR arm, primary screen, cell-based, CHO-CHOP luciferase reporter, luminescence, uHTS. UPR activation; percent of tunicamycin response over DMSO baseline. activation, % at 10 µM. hit rate 0.34% among 330,000. AID 449763, 2010;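 active = at 10 µM dose, activation of 40% or more, normalized to positive control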;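 note: 100% = tunicamycin at 10 µg/mL and 0% = DMSO alone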
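Test system: CHO-CHOP cells, stable luciferase reporter of PERK-eIF2a-CHOP signalling | Quantity: 500 CHO-CHOP cells per well | Buffer or medium: F12 plus 10% serum | Compound dosing: 10 µM single point, 0.5% DMSO | Schedule: 6 h compound treatment, 37 °C | Signal: Luciferase luminescence | Control set: Tunicamycin high control, DMSO low control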
CHOP confirm – retest of CHOP induction inhibitors, confirmation, cell-based; shares compounds with CHOP inhibitor; CHO-CHOP promoter luciferase reporter, tunicamycin-induced, luminescence; inhibition, % at 10 µM; hit rate 45% among 2,100;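 active = mean of three repeat readings of reporter signal inhibition above a set limit, cut at about 70% in these data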;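 note: 0% = tunicamycin plus vehicle and 100% = wells lacking tunicamycin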
Starred values were filed as active, the others as inactive. A selection: hits, their analogues and other compounds. The true share with any hit is near 3.9%.

What do the screens show for `Cc1ccccc1CS(=O)(=O)c1nnc([C@H](CC(C)C)NC(=O)OC(C)(C)C)o1`?
Jurkat NFkB inh: 30; CHOP inhibitor: 108*; 697 NFkB inh: -34; Gli-Sufu block: -8; XBP1 UPR activ: -6; UPR CHOP act: -9; CHOP confirm: 123*

What do the screens show for `Cc1ccc(-c2cc(-c3ccccc3C)[nH]n2)c(O)c1`?
Jurkat NFkB inh: -114; CHOP inhibitor: 102*; 697 NFkB inh: -105; Gli-Sufu block: 0; XBP1 UPR activ: 4; UPR CHOP act: 9; CHOP confirm: 9

Results for COc1cccc(C(=O)/C=C/Nc2ccc(S(=O)(=O)Nc3nc(C)cc(C)n3)cc2)c1 ?
Jurkat NFkB inh: 1; CHOP inhibitor: 11; 697 NFkB inh: 1; Gli-Sufu block: 2; XBP1 UPR activ: -6; UPR CHOP act: 0

What do the screens show for `Cc1cc(C)c2nc(C(F)(F)F)c(C#N)c(N)c2c1`?
Jurkat NFkB inh: 2; CHOP inhibitor: 106*; 697 NFkB inh: -15; Gli-Sufu block: -8; XBP1 UPR activ: -1; UPR CHOP act: 1; CHOP confirm: 116*

Results for FC(F)(F)c1cccc(NC(=S)NCC2COc3ccccc3O2)c1 (configuration not stated) ?
Jurkat NFkB inh: -3; CHOP inhibitor: 103*; 697 NFkB inh: 7; Gli-Sufu block: 8; XBP1 UPR activ: 0; UPR CHOP act: -1; CHOP confirm: 2

What do the screens show for `O=C(COC(=O)c1n[nH]c(=O)c2ccccc12)Nc1cccc(S(=O)(=O)N2CCOCC2)c1`?
Gli-Sufu block: -7

What do the screens show for `CCCCCc1ccc(OCCOCCn2c[n+](C)c3ccccc32)c(CCCCC)c1`?
CHOP inhibitor: 108*; Gli-Sufu block: 87*; CHOP confirm: 122*

Results for Cc1cc(=O)oc2cc(OCC(=O)NCCCN3CCOCC3)ccc12 ?
Jurkat NFkB inh: -10; CHOP inhibitor: 100*; 697 NFkB inh: 13; Gli-Sufu block: -5; XBP1 UPR activ: -1; UPR CHOP act: 1; CHOP confirm: 1

How did O=C(NCCCNC(=O)c1ccc(F)cc1)c1ccc(F)cc1 do in these assays?
Jurkat NFkB inh: -13; 697 NFkB inh: 6; Gli-Sufu block: -1; XBP1 UPR activ: -2; UPR CHOP act: -1

Results for Cc1cccc(Oc2cc(NC(=O)Cn3cnc([N+](=O)[O-])n3)cc([N+](=O)[O-])c2)c1 ?
CHOP inhibitor: 103*; Gli-Sufu block: 8; CHOP confirm: 34

Results for Cc1nn(Cc2ccc(Cl)cc2)c(C)c1NC(=O)CCCn1nc(C)c([N+](=O)[O-])c1C ?
Jurkat NFkB inh: -1; CHOP inhibitor: 22; 697 NFkB inh: -9; Gli-Sufu block: 10; XBP1 UPR activ: -2; UPR CHOP act: -1

Results for O=C(Nc1nc(NC(=O)c2ccco2)n(-c2ccccc2)n1)c1ccccc1 ?
Jurkat NFkB inh: 9; CHOP inhibitor: 106*; 697 NFkB inh: -24; Gli-Sufu block: 30; XBP1 UPR activ: 5; UPR CHOP act: -1; CHOP confirm: 60

How did Cc1ccc(C(=O)COC(=O)COc2ccccc2O)cc1C do in these assays?
Jurkat NFkB inh: -11; 697 NFkB inh: 7; Gli-Sufu block: 2; XBP1 UPR activ: 1; UPR CHOP act: -1

Results for Cc1ccc(C(C)(C)C)cc1S(=O)(=O)N1CCC(C(=O)N2CCN(c3ccc(O)cc3)CC2)CC1 ?
Jurkat NFkB inh: -2; 697 NFkB inh: -83; Gli-Sufu block: -1; XBP1 UPR activ: -1; UPR CHOP act: 3

High-throughput results from PubChem BioAssay.
